Measured values: ChEMBL document CHEMBL4184148 (Bioorg Med Chem Lett, 2017)

Columns and labels:
[1] = target: Phosphorylase b kinase gamma catalytic chain, liver/testis isoform (Homo sapiens) (UniProt P15735); test: Binding affinity to wild-type human partial length PHKG2 (M1 to W300 residues) expressed in Escherichia coli BL21 at 1 uM by Kinomescan method relative to control
[2] = target: Serine/threonine-protein kinase PAK 2 (Homo sapiens) (UniProt Q13177); test: Binding affinity to wild-type human partial length PAK2 (P151 to R525 residues) expressed in Escherichia coli BL21 at 1 uM by Kinomescan method relative to control
Serine/threonine-protein kinase PAK 2 (Homo sapiens), sequence (Q13177 whole entry, the tested form may be a part): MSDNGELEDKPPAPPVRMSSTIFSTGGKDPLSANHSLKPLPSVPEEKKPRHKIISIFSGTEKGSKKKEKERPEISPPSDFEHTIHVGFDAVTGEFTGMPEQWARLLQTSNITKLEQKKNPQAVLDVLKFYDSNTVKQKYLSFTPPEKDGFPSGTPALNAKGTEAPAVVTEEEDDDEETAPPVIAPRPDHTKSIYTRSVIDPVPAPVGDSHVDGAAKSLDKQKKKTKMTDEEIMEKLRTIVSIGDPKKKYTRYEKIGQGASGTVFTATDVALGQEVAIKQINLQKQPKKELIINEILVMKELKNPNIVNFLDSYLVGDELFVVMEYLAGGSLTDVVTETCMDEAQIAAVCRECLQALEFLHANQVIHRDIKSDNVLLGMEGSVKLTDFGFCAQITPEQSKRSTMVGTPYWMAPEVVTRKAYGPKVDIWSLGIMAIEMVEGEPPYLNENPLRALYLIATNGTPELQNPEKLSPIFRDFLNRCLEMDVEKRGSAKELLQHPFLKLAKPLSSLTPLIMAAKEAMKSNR

[3] = target: Calcium/calmodulin-dependent protein kinase type 1 (Homo sapiens) (UniProt Q14012); test: Binding affinity to wild-type human full length CAMK1 (M1 to L370 residues) expressed in Escherichia coli BL21 at 1 uM by Kinomescan method relative to control
[4] = target: Fibroblast growth factor receptor 1 (Homo sapiens) (UniProt P11362); test: Binding affinity to wild-type human partial length FGFR1 (P357 to V669 residues) expressed in Escherichia coli BL21 at 1 uM by Kinomescan method relative to control
Fibroblast growth factor receptor 1 (Homo sapiens), sequence (P11362 22-822 limits assumed): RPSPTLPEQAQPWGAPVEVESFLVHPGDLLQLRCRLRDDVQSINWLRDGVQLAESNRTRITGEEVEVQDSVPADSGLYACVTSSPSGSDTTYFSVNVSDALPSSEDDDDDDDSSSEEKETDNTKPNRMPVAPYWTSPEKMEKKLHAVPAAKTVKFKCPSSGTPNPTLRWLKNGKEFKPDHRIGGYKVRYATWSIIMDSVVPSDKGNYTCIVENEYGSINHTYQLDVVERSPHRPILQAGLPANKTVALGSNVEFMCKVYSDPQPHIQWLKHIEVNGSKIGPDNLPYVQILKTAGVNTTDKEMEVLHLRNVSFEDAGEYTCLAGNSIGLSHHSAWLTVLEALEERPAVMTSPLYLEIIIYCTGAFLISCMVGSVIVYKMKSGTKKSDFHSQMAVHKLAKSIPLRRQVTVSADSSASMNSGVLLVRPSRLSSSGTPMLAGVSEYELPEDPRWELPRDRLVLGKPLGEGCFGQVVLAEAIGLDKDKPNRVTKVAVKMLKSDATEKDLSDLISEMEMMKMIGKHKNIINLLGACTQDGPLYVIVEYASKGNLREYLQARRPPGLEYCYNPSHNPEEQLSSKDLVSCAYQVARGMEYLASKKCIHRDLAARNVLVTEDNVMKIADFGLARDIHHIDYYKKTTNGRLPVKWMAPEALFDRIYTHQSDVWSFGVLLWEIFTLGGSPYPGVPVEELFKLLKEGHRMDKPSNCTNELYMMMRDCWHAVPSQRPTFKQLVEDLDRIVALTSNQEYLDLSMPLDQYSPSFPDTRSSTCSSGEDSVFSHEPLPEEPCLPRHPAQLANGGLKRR

[5] = target: Mitogen-activated protein kinase kinase kinase 20 (Homo sapiens) (UniProt Q9NYL2); test: Binding affinity to wild-type human partial length ZAK (M1 to L331 residues) expressed in Escherichia coli BL21 at 1 uM by Kinomescan method relative to control
[6] = target: Vascular endothelial growth factor receptor 2 (Homo sapiens) (UniProt P35968); test: Binding affinity to wild-type human partial length VEGFR2 (R787 to P1253 residues) expressed in HEK293 cells at 1 uM by Kinomescan method relative to control; type: cell-based
Vascular endothelial growth factor receptor 2 (Homo sapiens), sequence (P35968 whole entry, the tested form may be a part): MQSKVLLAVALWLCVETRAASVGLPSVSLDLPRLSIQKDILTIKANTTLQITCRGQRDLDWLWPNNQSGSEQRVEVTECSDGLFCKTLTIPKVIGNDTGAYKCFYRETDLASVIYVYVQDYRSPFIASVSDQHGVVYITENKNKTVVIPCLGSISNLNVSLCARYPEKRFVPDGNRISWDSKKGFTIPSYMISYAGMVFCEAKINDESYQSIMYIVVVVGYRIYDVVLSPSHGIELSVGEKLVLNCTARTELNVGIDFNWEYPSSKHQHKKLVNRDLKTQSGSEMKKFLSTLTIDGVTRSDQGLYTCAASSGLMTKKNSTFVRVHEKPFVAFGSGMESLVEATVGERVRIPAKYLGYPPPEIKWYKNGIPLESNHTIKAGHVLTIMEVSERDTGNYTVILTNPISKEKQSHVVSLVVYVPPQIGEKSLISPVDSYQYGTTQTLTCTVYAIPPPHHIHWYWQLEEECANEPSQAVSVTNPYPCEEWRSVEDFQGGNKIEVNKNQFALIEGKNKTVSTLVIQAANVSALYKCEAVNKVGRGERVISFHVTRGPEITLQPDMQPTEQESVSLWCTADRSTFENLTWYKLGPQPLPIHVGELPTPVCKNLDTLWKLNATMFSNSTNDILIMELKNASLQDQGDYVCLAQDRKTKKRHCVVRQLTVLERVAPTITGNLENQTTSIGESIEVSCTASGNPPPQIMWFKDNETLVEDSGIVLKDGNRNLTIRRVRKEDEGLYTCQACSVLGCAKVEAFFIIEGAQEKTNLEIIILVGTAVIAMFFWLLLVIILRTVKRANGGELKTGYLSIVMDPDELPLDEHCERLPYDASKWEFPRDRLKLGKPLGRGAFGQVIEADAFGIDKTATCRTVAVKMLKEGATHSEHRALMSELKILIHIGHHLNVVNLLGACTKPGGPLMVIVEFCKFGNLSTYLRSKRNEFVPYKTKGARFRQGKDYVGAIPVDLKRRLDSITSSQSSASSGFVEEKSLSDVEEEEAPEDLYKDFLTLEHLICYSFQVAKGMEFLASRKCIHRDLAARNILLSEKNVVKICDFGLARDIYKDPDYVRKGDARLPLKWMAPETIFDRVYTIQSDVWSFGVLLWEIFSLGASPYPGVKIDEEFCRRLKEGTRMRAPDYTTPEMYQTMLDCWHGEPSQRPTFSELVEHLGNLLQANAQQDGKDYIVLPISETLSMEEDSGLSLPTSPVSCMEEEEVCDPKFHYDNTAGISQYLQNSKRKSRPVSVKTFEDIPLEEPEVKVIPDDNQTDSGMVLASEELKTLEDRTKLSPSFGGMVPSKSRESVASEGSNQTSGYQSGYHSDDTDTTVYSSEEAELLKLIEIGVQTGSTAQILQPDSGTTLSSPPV

[7] = target: Serine/threonine-protein kinase PAK 1 (Homo sapiens) (UniProt Q13153); test: Binding affinity to wild-type human partial length PAK1 (S149 to H545 residues) expressed in Escherichia coli BL21 at 1 uM by Kinomescan method relative to control
[8] = target: Serine/threonine-protein kinase PAK 3 (Homo sapiens) (UniProt O75914); test: Binding affinity to wild-type human full length PAK3 (M1 to R544 residues) expressed in Escherichia coli BL21 at 1 uM by Kinomescan method relative to control
In short: (§1)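 Kinome-wide competition binding panel run by an outside provider, with each compound tested at a single concentration. Activity is read against the kinase panel.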

[9] = target: Mitotic checkpoint serine/threonine-protein kinase BUB1 (Homo sapiens) (UniProt O43683); test: Binding affinity to wild-type human partial length BUB1 (Q724 to K1085 residues) expressed in HEK293 cells at 1 uM by Kinomescan method relative to control; type: cell-based
[10] = target: Interferon-induced, double-stranded RNA-activated protein kinase (Homo sapiens) (UniProt P19525); test: Binding affinity to wild-type human partial length PRKR (F247 to C551 residues) expressed in Escherichia coli BL21 at 1 uM by Kinomescan method relative to control
Interferon-induced, double-stranded RNA-activated protein kinase (Homo sapiens), sequence (P19525 whole entry, the tested form may be a part): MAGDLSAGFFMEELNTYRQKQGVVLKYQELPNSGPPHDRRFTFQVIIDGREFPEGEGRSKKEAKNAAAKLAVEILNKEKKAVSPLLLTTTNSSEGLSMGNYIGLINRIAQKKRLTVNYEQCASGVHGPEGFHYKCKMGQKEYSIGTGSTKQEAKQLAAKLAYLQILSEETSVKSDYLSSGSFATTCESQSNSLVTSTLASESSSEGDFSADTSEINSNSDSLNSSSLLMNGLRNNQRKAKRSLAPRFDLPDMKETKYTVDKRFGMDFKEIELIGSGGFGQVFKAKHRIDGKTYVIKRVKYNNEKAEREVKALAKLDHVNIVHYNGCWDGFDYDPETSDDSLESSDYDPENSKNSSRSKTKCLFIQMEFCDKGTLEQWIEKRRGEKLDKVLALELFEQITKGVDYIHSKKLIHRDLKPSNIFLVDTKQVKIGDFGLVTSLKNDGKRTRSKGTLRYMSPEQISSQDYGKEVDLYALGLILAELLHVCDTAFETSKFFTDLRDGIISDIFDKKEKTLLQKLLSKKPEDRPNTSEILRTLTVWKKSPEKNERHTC

[11] = target: Cyclin-dependent kinase 16 (Homo sapiens) (UniProt Q00536); test: Binding affinity to wild-type human partial length PCTK1 (G160 to A474 residues) expressed in HEK293 cells at 1 uM by Kinomescan method relative to control; type: cell-based
[12] = target: RAF proto-oncogene serine/threonine-protein kinase (Homo sapiens) (UniProt P04049); test: Binding affinity to wild-type human partial length RAF1 (I330 to T640 residues) expressed in Escherichia coli BL21 at 1 uM by Kinomescan method relative to control
[13] = target: Ribosomal protein S6 kinase alpha-6 (Homo sapiens) (UniProt Q9UK32); test: Binding affinity to wild-type human partial length N-terminal RSK4 kinase domain 1 (M1 to E397 residues) expressed in HEK293 cells at 1 uM by Kinomescan method relative to control; type: cell-based
[14] = target: Hepatocyte growth factor receptor (Homo sapiens) (UniProt P08581); test: Binding affinity to wild-type human partial length MET (D1010 to S1367 residues) expressed in Escherichia coli BL21 at 1 uM by Kinomescan method relative to control
[15] = target: LIM domain kinase 2 (Homo sapiens) (UniProt P53671); test: Binding affinity to wild-type human full length LIMK2 (M1 to P638 residues) expressed in Escherichia coli BL21 at 1 uM by Kinomescan method relative to control
In short: (§2)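 Run as one kinome-wide competition binding panel with each compound at a single fixed concentration. Results were plotted as a kinome-wide selectivity map.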

[16] = tested on: Epidermal growth factor receptor (Homo sapiens), P00533 [G719S]; test: Binding affinity to human partial length EGFR G719S mutant (R669 to V1011 residues) expressed in Escherichia coli BL21 at 1 uM by Kinomescan method relative to control
[17] = target: Serine/threonine-protein kinase 33 (Homo sapiens) (UniProt Q9BYT3); test: Binding affinity to wild-type human full length STK33 (M1 to L514 residues) expressed in Escherichia coli BL21 at 1 uM by Kinomescan method relative to control; in short: as §1
Serine/threonine-protein kinase 33 (Homo sapiens), sequence (Q9BYT3 whole entry, looked up, the tested form may be a part): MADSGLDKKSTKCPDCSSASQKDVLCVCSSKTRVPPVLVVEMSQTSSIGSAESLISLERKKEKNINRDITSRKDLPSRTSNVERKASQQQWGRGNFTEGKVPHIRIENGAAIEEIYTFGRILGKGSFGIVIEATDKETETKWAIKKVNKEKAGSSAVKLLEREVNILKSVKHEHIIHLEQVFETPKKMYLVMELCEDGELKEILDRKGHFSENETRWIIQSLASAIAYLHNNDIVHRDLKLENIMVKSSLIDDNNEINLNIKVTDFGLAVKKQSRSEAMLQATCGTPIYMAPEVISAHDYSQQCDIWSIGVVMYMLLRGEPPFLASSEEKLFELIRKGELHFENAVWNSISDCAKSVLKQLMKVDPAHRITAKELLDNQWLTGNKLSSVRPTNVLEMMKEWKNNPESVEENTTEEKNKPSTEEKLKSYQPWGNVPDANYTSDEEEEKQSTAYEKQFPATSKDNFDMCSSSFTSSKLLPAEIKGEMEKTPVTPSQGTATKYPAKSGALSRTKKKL

[18] = target: Ephrin type-A receptor 7 (Homo sapiens) (UniProt Q15375); test: Binding affinity to wild-type human partial length EPHA7 (Y608 to S912 residues) expressed in Escherichia coli BL21 at 1 uM by Kinomescan method relative to control
[19] = target: Misshapen-like kinase 1 (Homo sapiens) (UniProt Q8N4C8); test: Binding affinity to wild-type human partial length MINK (M1 to K312 residues) expressed in HEK293 cells at 1 uM by Kinomescan method relative to control; type: cell-based
Misshapen-like kinase 1 (Homo sapiens), sequence (Q8N4C8 whole entry, looked up, the tested form may be a part): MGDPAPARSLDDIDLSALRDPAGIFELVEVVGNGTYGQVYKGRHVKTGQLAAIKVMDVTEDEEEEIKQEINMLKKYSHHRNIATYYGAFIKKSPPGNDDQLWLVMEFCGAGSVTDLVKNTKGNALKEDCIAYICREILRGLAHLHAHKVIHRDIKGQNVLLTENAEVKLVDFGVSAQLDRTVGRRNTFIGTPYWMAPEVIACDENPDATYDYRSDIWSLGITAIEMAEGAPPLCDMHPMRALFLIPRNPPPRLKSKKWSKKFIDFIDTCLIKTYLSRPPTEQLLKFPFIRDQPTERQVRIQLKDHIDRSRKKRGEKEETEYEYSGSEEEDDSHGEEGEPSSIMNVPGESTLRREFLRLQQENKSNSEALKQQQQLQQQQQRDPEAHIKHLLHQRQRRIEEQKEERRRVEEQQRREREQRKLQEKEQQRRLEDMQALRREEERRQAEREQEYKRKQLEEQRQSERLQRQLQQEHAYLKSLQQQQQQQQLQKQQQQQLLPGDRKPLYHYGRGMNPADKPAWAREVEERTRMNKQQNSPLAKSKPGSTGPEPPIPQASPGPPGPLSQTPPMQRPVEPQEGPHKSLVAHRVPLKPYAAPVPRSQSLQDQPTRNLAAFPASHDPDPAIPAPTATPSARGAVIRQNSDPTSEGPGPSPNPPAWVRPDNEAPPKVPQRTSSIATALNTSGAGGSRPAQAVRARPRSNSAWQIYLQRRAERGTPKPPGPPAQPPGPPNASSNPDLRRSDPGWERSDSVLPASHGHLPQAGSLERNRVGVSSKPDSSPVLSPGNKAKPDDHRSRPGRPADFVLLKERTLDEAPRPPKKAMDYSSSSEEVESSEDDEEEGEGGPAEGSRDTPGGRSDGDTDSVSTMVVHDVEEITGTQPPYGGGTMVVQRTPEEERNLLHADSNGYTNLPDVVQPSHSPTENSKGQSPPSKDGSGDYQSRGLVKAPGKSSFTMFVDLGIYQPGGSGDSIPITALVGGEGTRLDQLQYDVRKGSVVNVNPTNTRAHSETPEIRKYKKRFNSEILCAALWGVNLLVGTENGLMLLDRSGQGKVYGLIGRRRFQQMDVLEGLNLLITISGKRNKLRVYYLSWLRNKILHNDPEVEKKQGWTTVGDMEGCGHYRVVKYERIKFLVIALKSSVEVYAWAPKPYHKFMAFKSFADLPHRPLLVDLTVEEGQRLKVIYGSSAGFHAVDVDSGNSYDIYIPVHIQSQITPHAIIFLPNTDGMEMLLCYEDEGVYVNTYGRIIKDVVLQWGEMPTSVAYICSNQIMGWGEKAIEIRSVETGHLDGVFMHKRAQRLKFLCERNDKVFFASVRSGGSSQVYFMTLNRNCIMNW

[20] = target: cAMP-dependent protein kinase catalytic subunit PRKX (Homo sapiens) (UniProt P51817); test: Binding affinity to wild-type human partial length PRKX (M1 to F358 residues) expressed in Escherichia coli BL21 at 1 uM by Kinomescan method relative to control
[21] = target: Platelet-derived growth factor receptor beta (Homo sapiens) (UniProt P09619); test: Binding affinity to wild-type human partial length PDGFRB (V582 to Y1009 residues) expressed in Escherichia coli BL21 at 1 uM by Kinomescan method relative to control
[22] = target: Cyclin-dependent kinase 14 (Homo sapiens) (UniProt O94921); test: Binding affinity to wild-type human full length PFTK1 (M1 to H451 residues) expressed in Escherichia coli BL21 at 1 uM by Kinomescan method relative to control; in short: as §1
[23] = target: Serine/threonine-protein kinase 3 (Homo sapiens) (UniProt Q13188); test: Binding affinity to wild-type human partial length MST2 (D17 to E318 residues) expressed in Escherichia coli BL21 at 1 uM by Kinomescan method relative to control
[24] = target: Dual specificity tyrosine-phosphorylation-regulated kinase 2 (Homo sapiens) (UniProt Q92630); test: Binding affinity to wild-type human full length DYRK2 (M1 to S528 residues) expressed in HEK293 cells at 1 uM by Kinomescan method relative to control; type: cell-based; in short: as §2
[25] = target: Serine/threonine-protein kinase LATS2 (Homo sapiens) (UniProt Q9NRM7); test: Binding affinity to wild-type human partial length LATS2 (Q641 to V1088 residues) expressed in HEK293 cells at 1 uM by Kinomescan method relative to control; type: cell-based

SMILES | Activity [1] [%] | Activity [2] [%] | Activity [3] [%] | Activity [4] [%] | Activity [5] [%] | Activity [6] [%] | Activity [7] [%] | Activity [8] [%] | Activity [9] [%] | Activity [10] [%] | Activity [11] [%] | Activity [12] [%] | Activity [13] [%] | Activity [14] [%] | Activity [15] [%] | Activity [16] [%] | Activity [17] [%] | Activity [18] [%] | Activity [19] [%] | Activity [20] [%] | other results
CCC(=O)Nc1ccc(C(=O)Nc2ccc(Nc3ncc4c(n3)N(C)c3ccc(C)cc3C(=O)N4C)cc2)cc1 | 88 | 99 | 90 | 82 | 85 | 76 | 94 | 55 | 98 | 100 | 74 | 96 | 74 | 90 | 89 | 93 | 79 | 86 | 65 | 80 | Activity [21]: 84%; Activity [22]: 95%; Activity [23]: 70%; Activity [24]: 100%; Activity [25]: 92%
C=CC(=O)Nc1ccc(C(=O)Nc2ccc(Nc3ncc4c(n3)N(C)c3ccc(C)cc3C(=O)N4C)cc2)cc1 | 100 | 86 | 88 | 84 | 100 | 88 | 93 | 69 | 95 | 90 | 100 | 88 | 76 | 100 | 100 | 100 | 99 | 94 | 98 | 100 | Activity [21]: 94%; Activity [22]: 100%; Activity [23]: 100%; Activity [24]: 92%; Activity [25]: 100%
